Measured values from ChEMBL document CHEMBL1135578, “Rhodacyanine dyes as antimalarials. 1. Preliminary evaluation of their activity and toxicity” (J Med Chem, 2002).
pEC50: −log10 of the molar value.

Experiments:
Plasmodium falciparum = experiment: In vitro antimalarial activity against chloroquine-sensitive Plasmodium falciparum FCR3; format: functional, organism-based
Procedure, shortened: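 In vitro growth of chloroquine-sensitive P. falciparum FCR-3 read as EC50; some entries are given as EC70 values (% parasite growth observed) where noted.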

FM3A [1] = experiment: Cytotoxicity against mouse mammary tumor FM3A cells representing a model of host; format: functional, cell-based
Procedure, shortened: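 Growth of mouse mammary tumor FM3A cells, used as a host model, read as EC50; some entries are given as lower-effect ECx values (% growth observed) where noted.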

[2] = (§1) Selective toxicity- EC50 value of FM3A / EC50 value of Plasmodium falciparum; format: cell-based; conditions: mouse, FM3A cells; read-out: Toxicity ratio
Procedure, shortened: (§2)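 Ratio computed as EC50 in FM3A cells divided by EC50 against P. falciparum FCR-3.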

FM3A [3] = experiment: as §1; format: cell-based; conditions: mouse, fm3a; procedure, shortened: as §2

With `CCn1c(=O)/c(=C2\Sc3ccccc3N2C)s/c1=C\c1cccc(-c2ccccc2)[n+]1C` as the compound, how does the pEC50 (Plasmodium falciparum; Plasmodium falciparum) read?
Its pEC50 is 7.25.

And the pEC50 (FM3A [1]; Mus musculus, FM3A)?
The pEC50 was 5.72.

And the selectivity ratio [2]?
The selectivity ratio was 34.

With `CN1/C(=C\c2cccc[n+]2C)Sc2ccccc21` as the compound, how does the pEC50 (Plasmodium falciparum; Plasmodium falciparum) read?
Its pEC50 is 6.62.

With `CC[N+]1=C(SC)S/C(=C2/Sc3ccccc3N2C)C1=O` as the compound, how does the pEC50 (Plasmodium falciparum; Plasmodium falciparum) read?
Its pEC50 is 5.43.

With `CN1/C(=c2\s/c(=C\c3cc[n+](C)cc3)n(Cc3ccccc3)c2=O)Sc2ccccc21` as the compound, how does the pEC50 (Plasmodium falciparum; Plasmodium falciparum) read?
The pEC50 was 7.30.

What about the pEC50 (FM3A [1]; Mus musculus, FM3A) of the same compound?
The pEC50 was 6.09.

What about the selectivity ratio [2] of the same compound?
Its selectivity ratio is 16.

With `CCn1c(=O)/c(=C2\Sc3ccccc3N2C)s/c1=C\c1cccc[n+]1C.Cc1ccc(S(=O)(=O)[O-])cc1` as the compound, how does the pEC50 (Plasmodium falciparum) read?
Its pEC50 is 7.64.

And the pEC50 (FM3A [1]; fm3a)?
The pEC50 was 4.96.

And the Toxicity ratio (FM3A [3])?
Its Toxicity ratio is 480.

Which results are given for `C=CCn1c(=O)/c(=C2\Sc3ccccc3N2C)s/c1=C\c1cc[n+](C)cc1`?
pEC50 (Plasmodium falciparum; Plasmodium falciparum): 7.85; pEC50 (FM3A [1]; Mus musculus, FM3A): 5.17; selectivity ratio [2]: 480

With `CCn1c(=O)/c(=C2\Sc3cc(C(F)(F)F)ccc3N2C)s/c1=C\c1cccc[n+]1CC` as the compound, how does the pEC50 (Plasmodium falciparum; Plasmodium falciparum) read?
Its pEC50 is 7.18.

What about the pEC50 (FM3A [1]; Mus musculus, FM3A) of the same compound?
The pEC50 was 5.38.

And the selectivity ratio [2]?
The selectivity ratio was 64.

With `CCn1c(=O)/c(=C2\Sc3ccccc3N2C)s/c1=C\c1cccc[n+]1CCO` as the compound, how does the pEC50 (Plasmodium falciparum; Plasmodium falciparum) read?
Its pEC50 is 6.68.

What about the pEC50 (FM3A [1]; Mus musculus, FM3A) of the same compound?
Its pEC50 is under 4.77.

What about the selectivity ratio [2] of the same compound?
Its selectivity ratio is over 81.

Which results are given for `C=CCn1c(=O)/c(=C2\Sc3ccccc3N2C)s/c1=C\c1cccc[n+]1C` [listing 1 of 2 here]?
pEC50 (Plasmodium falciparum): 7.92; pEC50 (FM3A [1]; Mus musculus, FM3A): 4.92; selectivity ratio [2]: 1000

With `CC[n+]1ccccc1/C=c1\s/c(=C2/Sc3ccccc3N2C)c(=O)n1CCCCC(=O)O` as the compound, how does the pEC50 (Plasmodium falciparum; Plasmodium falciparum) read?
Its pEC50 is 5.82.

And the pEC50 (FM3A [1]; Mus musculus, FM3A)?
The pEC50 was under 4.77.

What about the selectivity ratio [2] of the same compound?
Its selectivity ratio is over 11.

With `CCn1c(=O)/c(=C2\Sc3ccccc3N2C)s/c1=C\c1cccc[n+]1C` as the compound, how does the pEC50 (Plasmodium falciparum; Plasmodium falciparum) read?
The pEC50 was 7.55.

What about the pEC50 (FM3A [1]; Mus musculus, FM3A) of the same compound?
Its pEC50 is 4.85.

And the selectivity ratio [2]?
The selectivity ratio was 500.

With `CCN1C(=O)CS/C1=C\c1sc2ccccc2[n+]1CC` as the compound, how does the pEC50 (Plasmodium falciparum; Plasmodium falciparum) read?
The pEC50 was 6.28.

Which results are given for `CCn1c(=O)/c(=C2\Sc3ccccc3N2C)s/c1=C\c1cc[n+](C)c2ccccc12`?
pEC50 (Plasmodium falciparum; Plasmodium falciparum): 8.11; pEC50 (FM3A [1]; Mus musculus, FM3A): 6.17; selectivity ratio [2]: 87

With `CCn1c(=O)/c(=C2\Sc3ccccc3N2C)s/c1=C\c1cc[n+](C)cc1` as the compound, how does the pEC50 (Plasmodium falciparum; Plasmodium falciparum) read?
The pEC50 was 7.25.

What about the pEC50 (FM3A [1]; Mus musculus, FM3A) of the same compound?
Its pEC50 is under 4.62.

What about the selectivity ratio [2] of the same compound?
Its selectivity ratio is over 430.

With `COC(=O)c1ccccc1-c1c2ccc(=N)cc-2oc2cc(N)ccc12` [RHODAMINE123] as the compound, how does the pEC50 (Plasmodium falciparum; Plasmodium falciparum) read?
The pEC50 was 6.52.

And the pEC50 (FM3A [1]; Mus musculus, FM3A)?
Its pEC50 is 5.00.

What about the selectivity ratio [2] of the same compound?
Its selectivity ratio is 33.

With `CCn1c(=O)/c(=C2\Sc3ccccc3N2C)s/c1=C\c1cccc[n+]1C.[Cl-]` as the compound, how does the pEC50 (Plasmodium falciparum) read?
Its pEC50 is 7.59.

And the pEC50 (FM3A [1]; fm3a)?
Its pEC50 is 4.80.

What about the Toxicity ratio (FM3A [3]) of the same compound?
The Toxicity ratio was 620.

With `CCn1c(=O)/c(=C2\C=Cc3ccccc3N2C)s/c1=C\c1cccc[n+]1C` as the compound, how does the pEC50 (Plasmodium falciparum; Plasmodium falciparum) read?
Its pEC50 is 6.62.

With `CCN1C(=O)/C(=C2\Sc3ccccc3N2C)SC1=S` as the compound, how does the pEC50 (Plasmodium falciparum; Plasmodium falciparum) read?
The pEC50 was under 4.55.

With `CCn1c(=O)/c(=C2\Sc3ccc4ccccc4c3N2C)s/c1=C\c1cccc[n+]1CCO` as the compound, how does the pEC50 (Plasmodium falciparum; Plasmodium falciparum) read?
Its pEC50 is 7.37.

And the pEC50 (FM3A [1]; Mus musculus, FM3A)?
Its pEC50 is 5.30.

And the selectivity ratio [2]?
Its selectivity ratio is 120.

With `C=CCn1c(=O)/c(=C2\Sc3ccccc3N2C)s/c1=C\c1cccc[n+]1C` [listing 2 of 2 here] as the compound, how does the pEC50 (Plasmodium falciparum) read?
Its pEC50 is under 7.42.

With `CCn1c(=O)/c(=C2\SCCN2C)s/c1=C\c1cccc[n+]1C` as the compound, how does the pEC50 (Plasmodium falciparum; Plasmodium falciparum) read?
The pEC50 was 6.64.

What about the pEC50 (FM3A [1]; Mus musculus, FM3A) of the same compound?
Its pEC50 is under 4.47.

And the selectivity ratio [2]?
The selectivity ratio was over 150.

What does the source list for `CCn1c(=O)/c(=C2\Sc3ccccc3N2C)s/c1=C\c1cccc[n+]1CCCCC(=O)O`?
pEC50 (Plasmodium falciparum; Plasmodium falciparum): 6.17; pEC50 (FM3A [1]; Mus musculus, FM3A): < 4.74; selectivity ratio [2]: > 26

What does the source list for `CN(C)c1ccc2nc3ccc(N(C)C)cc3[s+]c2c1` [METHYLENE BLUE ANHYDROUS]?
pEC50 (Plasmodium falciparum; Plasmodium falciparum): 7.77; pEC50 (FM3A [1]; Mus musculus, FM3A): 5.96; selectivity ratio [2]: 65

With `CN1/C(=c2\s/c(=C\c3cccc[n+]3C)n(Cc3ccccc3)c2=O)Sc2ccccc21` as the compound, how does the pEC50 (Plasmodium falciparum; Plasmodium falciparum) read?
The pEC50 was 7.51.

What about the pEC50 (FM3A [1]; Mus musculus, FM3A) of the same compound?
The pEC50 was 6.10.

And the selectivity ratio [2]?
The selectivity ratio was 26.

With `CCn1c(=O)/c(=C2\C=CC=CN2C)s/c1=C\c1cccc[n+]1C` as the compound, how does the pEC50 (Plasmodium falciparum; Plasmodium falciparum) read?
The pEC50 was 6.46.

With `CCn1c(=O)/c(=C2\Sc3ccccc3N2C)s/c1=C\c1cccc[n+]1C.[OH-]` as the compound, how does the pEC50 (Plasmodium falciparum) read?
Its pEC50 is 7.66.

And the pEC50 (FM3A [1]; fm3a)?
Its pEC50 is 4.89.

What about the Toxicity ratio (FM3A [3]) of the same compound?
Its Toxicity ratio is 590.

With `CN1/C(=c2\s/c(=C\c3cccc[n+]3C)n(C)c2=O)Sc2ccccc21` as the compound, how does the pEC50 (Plasmodium falciparum; Plasmodium falciparum) read?
Its pEC50 is 7.35.

And the pEC50 (FM3A [1]; Mus musculus, FM3A)?
Its pEC50 is 5.42.

What about the selectivity ratio [2] of the same compound?
Its selectivity ratio is 84.

For `CCN(CC)CCCC(C)Nc1ccnc2cc(Cl)ccc12` (stereo not given) [CHLOROQUINE], which selectivity ratio [2] is on record?
The selectivity ratio was 1800.

For `C=C[C@H]1C[N@@]2CC[C@H]1C[C@H]2[C@H](O)c1ccnc2ccc(OC)cc12` [QUININE], which selectivity ratio [2] is on record?
The selectivity ratio was 910.

Which results are given for `CCn1c(=O)/c(=C2\Sc3ccccc3N2C)s/c1=C\c1ccc2ccccc2[n+]1C`?
pEC50 (Plasmodium falciparum; Plasmodium falciparum): 8.34; pEC50 (FM3A [1]; Mus musculus, FM3A): 6.24; selectivity ratio [2]: 130

What does the source list for `CCn1c(=O)/c(=C2\Sc3ccccc3N2C)s/c1=C\c1cccc[n+]1CC`?
pEC50 (Plasmodium falciparum; Plasmodium falciparum): 7.15; pEC50 (FM3A [1]; Mus musculus, FM3A): 4.82; selectivity ratio [2]: 210
